Assay results from ChEMBL document CHEMBL1122127, “New anticancer agents: synthesis of 1,2-dihydropyrido[3,4-b]pyrazines (1-deaza-7,8-dihydropteridines)” (1982).

Assays:
L1210 [1] = assay: Inhibitory concentration against proliferation of cultured lymphoid leukemia L1210 cells during 48 hrs.; format: functional; conditions: Mus musculus, L1210, 48 h; read-out: ID50 (the source's name)
L1210 [2] = assay: Fraction of cell population of cultured lymphoid leukemia L1210 cells in mitosis at a dose of 0.03 uM after 12 hr; format: functional, Mus musculus
Mus musculus [3] = assay: Increase in life span at the highest nontoxic dose against P-388 tumor cell […] at 100 mg/kg; format: functional; conditions: P388
Outline: (§1)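 Mice bearing lymphocytic leukemia P-388 (parental or drug-resistant sublines). The reported value is the increase in life span at the highest nontoxic dose tested.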

Mus musculus [4] = assay: Increase in life span at the highest nontoxic dose against P-388 tumor cell […] at 90 mg/kg; format: functional; conditions: P388; outline: as §1
Mus musculus [5] = assay: Increase in life span at the highest nontoxic dose against P-388 tumor cell after 1,5,9 day at 30 mg/kg; format: functional; conditions: P388; outline: as §1
L1210 [6] = assay: Fraction of cell population of cultured lymphoid leukemia L1210 cells in mitosis at a dose of 0.01 uM after 12 hr; format: functional, Mus musculus
L1210 [7] = assay: Fraction of cell population of cultured lymphoid leukemia L1210 cells in mitosis at a dose of 0.3 uM after 12 hr; format: functional, Mus musculus
Mus musculus [8] = assay: Increase in life span at the highest nontoxic dose against P-388 tumor cell […] at 25 mg/kg; format: functional; conditions: P388; outline: as §1
Mus musculus [9] = assay: Increase in life span at the highest nontoxic dose against P-388 tumor cell after 1-5 days at 12 mg/kg; format: functional; conditions: P388; outline: as §1
L1210 [10] = assay: Fraction of cell population of cultured lymphoid leukemia L1210 cells in mitosis at a dose of 0.1 uM after 12 hr; format: functional, Mus musculus
Mus musculus [11] = assay: Increase in life span at the highest nontoxic dose against P-388 tumor cell after 1-9 days at 25 mg/kg; format: functional; conditions: P388; outline: as §1
Mus musculus [12] = assay: Increase in life span at the highest nontoxic dose against P-388 tumor cell […] at 50 mg/kg; format: functional; conditions: P388; outline: as §1
Mus musculus [13] = assay: Increase in life span at the highest nontoxic dose against P-388 tumor cell […] was determined at 25 mg/kg; format: functional; conditions: P388; outline: as §1
Mus musculus [14] = assay: Increase in life span at the highest nontoxic dose against methotrexate resistant cell line of P-388 tumor cell […] at 25 mg/kg; format: functional; conditions: P388; outline: as §1
Mus musculus [15] = assay: Increase in life span at the highest nontoxic dose against Vincristine-resistant line of P-388 tumor cell […] at 12 mg/kg; format: functional; conditions: P388; outline: as §1
L1210 [16] = assay: Fraction of cell population of cultured lymphoid leukemia L1210 cells in mitosis at a dose of 0.3 uM after 24 hr; format: functional, Mus musculus
Mus musculus [17] = assay: Increase in life span at the highest nontoxic dose against P-388 tumor cell […] at 200 mg/kg; format: functional; conditions: P388; outline: as §1
Mus musculus [18] = assay: Increase in life span at the highest nontoxic dose against P-388 tumor cell after 1,5,9 day at 12.5 mg/kg; format: functional; conditions: P388; outline: as §1
Mus musculus [19] = assay: Increase in life span at the highest nontoxic dose against P-388 tumor cell after 1,5,9 day at 6.25 mg/kg; conditions: P388
Mus musculus [20] = assay: Increase in life span at the highest nontoxic dose against P-388 tumor cell […] at 67 mg/kg; format: functional; conditions: P388; outline: as §1
Mus musculus [21] = assay: Increase in life span at the highest nontoxic dose against P-388 tumor cell […] was determined at 100 mg/kg; format: functional; conditions: P388; outline: as §1

CCOC(=O)Nc1cc2c(c(N)n1)N=C(c1ccc(Cl)c(Cl)c1)CN2
IC50 (L1210 [1]): 18 nM

CCOC(=O)Nc1cc2c(c(N)n1)N=C(CN(C)c1ccc(Cl)cc1)CN2
Mitotic index (L1210 [2]): 0.71 | IC50 (L1210 [1]): 14.5 nM | ILS at 100 mg/kg (Mus musculus [3]): 65%

CCOC(=O)Nc1cc2c(c(N)n1)N=C(c1ccc(F)cc1)CN2
IC50 (L1210 [1]): 6.8 nM

CCOC(=O)Nc1cc2c(c(N)n1)N=C(c1ccc(C(F)(F)F)cc1)CN2
IC50 (L1210 [1]): 150 nM | ILS at 90 mg/kg (Mus musculus [4]): 0% | ILS at 30 mg/kg (Mus musculus [5]): 0%

CC[C@]1(O)C[C@H]2CN(CCc3c([nH]c4ccccc34)[C@@](C(=O)OC)(c3cc4c(cc3OC)N(C=O)[C@H]3[C@@](O)(C(=O)OC)[C@H](OC(C)=O)[C@]5(CC)C=CCN6CC[C@]43[C@@H]65)C2)C1 [VINCRISTINE]
IC50 (L1210 [1]): < 1 nM

CCOC(=O)Nc1cc2c(c(N)n1)N=C(c1cc(OC)c(OC)c(OC)c1)CN2
IC50 (L1210 [1]): 78 nM

CCOC(=O)Nc1cc2c(c(N)n1)N=C(c1ccc(-c3ccccc3)cc1)CN2
Mitotic index (L1210 [6]): 0.65 | Mitotic index (L1210 [7]): 0.42 | IC50 (L1210 [1]): 6.1 nM | ILS at 25 mg/kg (Mus musculus [8]): 36%

CCOC(=O)Nc1cc2c(c(N)n1)N=C(c1cccc(OC)c1)CN2
IC50 (L1210 [1]): 1.22 nM

CCOC(=O)Nc1cc2c(c(N)n1)N=C(c1ccc(C)cc1)CN2
IC50 (L1210 [1]): 24 nM | ILS at 12 mg/kg (Mus musculus [9]): 30%

CCOC(=O)Nc1cc2c(c(N)n1)N=C(c1ccc(OC)cc1)CN2
IC50 (L1210 [1]): 4.1 nM | ILS at 25 mg/kg (Mus musculus [8]): 50%

CCOC(=O)Nc1cc2c(c(N)n1)N=C(c1ccc(Cl)cc1Cl)CN2
IC50 (L1210 [1]): 44 nM

CCOC(=O)Nc1cc2c(c(N)n1)N=C(CN(C)c1ccc(C(=O)OC)cc1)CN2
Mitotic index (L1210 [10]): 0.44 | Mitotic index (L1210 [7]): 0.61 | IC50 (L1210 [1]): 58 nM | ILS at 25 mg/kg (Mus musculus [11]): 30%

CCOC(=O)Nc1cc2c(c(N)n1)N=C(c1ccc(C)cc1C)CN2
IC50 (L1210 [1]): 42 nM

CCOC(=O)Nc1cc2c(c(N)n1)N=C(CN(C)c1ccc(OC)cc1)CN2
Mitotic index (L1210 [2]): 0.64 | Mitotic index (L1210 [7]): 0.49 | IC50 (L1210 [1]): 7.9 nM | ILS at 50 mg/kg (Mus musculus [12]): 80% | ILS at 25 mg/kg (Mus musculus [13]): 133% | ILS at 25 mg/kg (Mus musculus [14]): 150%

CCOC(=O)Nc1cc2c(c(N)n1)N=C(c1ccc(C)c(C)c1)CN2
IC50 (L1210 [1]): 138 nM

CCOC(=O)Nc1cc2c(c(N)n1)N=C(c1ccc(N)cc1)CN2
IC50 (L1210 [1]): 23 nM

COC(=O)Nc1nc2cc(C(=O)c3cccs3)ccc2[nH]1 [NOCODAZOLE]
IC50 (L1210 [1]): 27 nM

CCOC(=O)Nc1cc2c(c(N)n1)N=C(c1ccccc1)CN2
IC50 (L1210 [1]): 4.7 nM | ILS at 12 mg/kg (Mus musculus [15]): 50%

CCOC(=O)Nc1cc2c(c(N)n1)N=C(c1ccc(Cl)cc1)CN2
Mitotic index (L1210 [16]): 0.26 | IC50 (L1210 [1]): 52 nM | ILS at 200 mg/kg (Mus musculus [17]): 38% | ILS at 12.5 mg/kg (Mus musculus [18]): 37% | ILS at 6.25 mg/kg (Mus musculus [19]): 38%

CCOC(=O)Nc1cc2c(c(N)n1)N=C(CN(C)c1ccccc1)CN2
Mitotic index (L1210 [2]): 0.77 | Mitotic index (L1210 [16]): 0.8 | IC50 (L1210 [1]): 8.4 nM | ILS at 67 mg/kg (Mus musculus [20]): 90% | ILS at 100 mg/kg (Mus musculus [21]): 114%
